# Experimental data published in ChEMBL document CHEMBL4014327 (J Med Chem, 2017).
# Key:
# CYP1A2 = CYP1A2 (Homo sapiens, UniProt P05177); assay: Inhibition of CYP1A2 in human liver microsomes at 3 uM; format: ADME
# Plasma [1] = assay: Free plasma concentration in Sprague-Dawley rat LPS model at 0.3 mg/kg, po after 2.5 hrs; format: ADME, organism-based; conditions: in vivo
# In short: (§1)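 Male Sprague−Dawley rats, 6−8 weeks old, n = 6−9 per group. Dosed orally at 0.3, 1, 3 or 30 mg/kg in 0.5% methylcellulose/2% Tween 80 in water. Ultrapure LPS 0.01 mg/kg iv given 1 h after dosing. Plasma exposure taken 2.5 h after oral dosing and reported as free concentration using fraction unbound in rat plasma.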
# Cytochrome P450 2B6 = Cytochrome P450 2B6 (Homo sapiens, UniProt P20813); assay: Time dependent inhibition of CYP2B6 in human liver microsomes at 100 uM; format: ADME
# In short: (§2)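 Time-dependent inhibition assessed in pooled human liver microsomes with probe substrates, test compound at 100 μM.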
# [2] = molecular target: T1, Interleukin-1 receptor-associated kinase 4 (Homo sapiens) (UniProt Q9NWZ3); assay: Inhibition of recombinant human full length His-tagged IRAK4 expressed in baculovirus at 200 nM
# T1 sequence (whole entry): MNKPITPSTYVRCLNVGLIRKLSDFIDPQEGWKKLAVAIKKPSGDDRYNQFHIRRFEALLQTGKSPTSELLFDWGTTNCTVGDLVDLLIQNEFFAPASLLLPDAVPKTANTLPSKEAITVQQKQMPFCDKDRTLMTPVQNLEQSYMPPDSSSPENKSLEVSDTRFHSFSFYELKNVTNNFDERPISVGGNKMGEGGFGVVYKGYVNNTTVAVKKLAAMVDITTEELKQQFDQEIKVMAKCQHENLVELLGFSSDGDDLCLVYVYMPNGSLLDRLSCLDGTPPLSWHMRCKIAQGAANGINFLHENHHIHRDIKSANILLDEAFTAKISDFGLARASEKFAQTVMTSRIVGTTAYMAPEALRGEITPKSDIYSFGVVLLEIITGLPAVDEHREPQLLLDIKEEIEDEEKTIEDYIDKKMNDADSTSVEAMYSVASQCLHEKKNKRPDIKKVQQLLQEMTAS
# [3] = molecular target: Interleukin-1 receptor-associated kinase 3 (Homo sapiens) (UniProt Q9Y616); assay: Inhibition of IRAK3 in human THP1 cell lysate at 200 nM
# [4] = Half life in cynomolgus monkey at 5 mg/kg, po administered as single dose; format: ADME, organism-based, Macaca fascicularis; conditions: in vivo
# Rattus norvegicus [5] = assay: Inhibition of LPS induced TNFalpha secretion in Sprague-Dawley rat assessed as decrease in TNFalpha level in serum at 30 mg/kg, po pretreated for 1 hr followed by LPS challenge measured after 1.5 hrs relative to control; format: functional
# In short: (§3)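 Male Sprague-Dawley rats, 6-8 weeks old, n = 6-9 per group. Test article was given orally at 0.3, 1, 3 or 30 mg/kg as a solution or suspension in 0.5% methylcellulose and 2% Tween 80 in water; controls received vehicle alone. Ultrapure LPS (0.01 mg/kg) was given iv 1 h later. Blood was drawn 1.5 h after challenge, and serum TNF was measured by MSD.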
# CYP3A4 = CYP3A4 (Homo sapiens, UniProt P08684); assay: Inhibition of CYP3A4 in human liver microsomes at 3 uM; format: ADME
# Sequence of CYP3A4 (P08684 whole entry): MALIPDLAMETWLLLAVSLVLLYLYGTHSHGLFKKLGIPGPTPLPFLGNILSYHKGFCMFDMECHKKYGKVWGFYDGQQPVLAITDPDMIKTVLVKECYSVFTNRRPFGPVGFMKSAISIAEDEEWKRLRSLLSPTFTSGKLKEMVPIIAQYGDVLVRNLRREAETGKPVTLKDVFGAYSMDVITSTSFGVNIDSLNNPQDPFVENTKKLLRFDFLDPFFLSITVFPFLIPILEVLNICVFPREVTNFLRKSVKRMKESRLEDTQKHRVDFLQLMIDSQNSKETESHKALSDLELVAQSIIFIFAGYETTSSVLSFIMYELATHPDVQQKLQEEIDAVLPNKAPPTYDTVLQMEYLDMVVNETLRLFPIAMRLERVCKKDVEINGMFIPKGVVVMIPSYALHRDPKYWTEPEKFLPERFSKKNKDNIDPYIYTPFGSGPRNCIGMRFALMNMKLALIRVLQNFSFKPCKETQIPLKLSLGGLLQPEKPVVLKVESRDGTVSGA
# Plasma [6] = assay: Free plasma concentration in Sprague-Dawley rat LPS model at 3 mg/kg, po after 2.5 hrs; format: ADME, organism-based; conditions: in vivo; in short: as §1
# Rattus norvegicus [7] = assay: Inhibition of LPS induced TNFalpha secretion in Sprague-Dawley rat assessed as decrease in TNFalpha level in serum at 3 mg/kg, po pretreated for 1 hr followed by LPS challenge measured after 1.5 hrs relative to control; format: functional; in short: as §3
# Cytochrome P450 2C19 = Cytochrome P450 2C19 (Homo sapiens, UniProt P33261); assay: Time dependent inhibition of CYP2C19 in human liver microsomes at 100 uM; format: ADME; in short: as §2
# Sequence of Cytochrome P450 2C19 (P33261 whole entry): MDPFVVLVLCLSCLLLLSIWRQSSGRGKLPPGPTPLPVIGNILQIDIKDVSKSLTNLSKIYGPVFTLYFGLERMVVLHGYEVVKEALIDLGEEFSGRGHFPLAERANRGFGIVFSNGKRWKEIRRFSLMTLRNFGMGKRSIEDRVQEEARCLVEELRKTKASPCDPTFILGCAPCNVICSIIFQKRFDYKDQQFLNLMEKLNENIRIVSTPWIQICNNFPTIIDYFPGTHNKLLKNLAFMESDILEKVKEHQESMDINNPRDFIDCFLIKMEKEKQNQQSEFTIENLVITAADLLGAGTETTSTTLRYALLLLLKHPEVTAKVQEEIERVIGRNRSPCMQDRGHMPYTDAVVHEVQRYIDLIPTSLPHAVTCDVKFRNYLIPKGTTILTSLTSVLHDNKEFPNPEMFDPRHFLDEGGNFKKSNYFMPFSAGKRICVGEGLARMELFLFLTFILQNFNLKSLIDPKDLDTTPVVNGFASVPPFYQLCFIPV
# [8] = molecular target: MAP kinase-interacting serine/threonine-protein kinase 2 (Homo sapiens) (UniProt Q9HBH9); assay: Inhibition of N-terminal-GST-tagged human full length MNK2 expressed in baculovirus at 200 nM
# Sequence of MAP kinase-interacting serine/threonine-protein kinase 2 (Homo sapiens) (Q9HBH9 whole entry, looked up): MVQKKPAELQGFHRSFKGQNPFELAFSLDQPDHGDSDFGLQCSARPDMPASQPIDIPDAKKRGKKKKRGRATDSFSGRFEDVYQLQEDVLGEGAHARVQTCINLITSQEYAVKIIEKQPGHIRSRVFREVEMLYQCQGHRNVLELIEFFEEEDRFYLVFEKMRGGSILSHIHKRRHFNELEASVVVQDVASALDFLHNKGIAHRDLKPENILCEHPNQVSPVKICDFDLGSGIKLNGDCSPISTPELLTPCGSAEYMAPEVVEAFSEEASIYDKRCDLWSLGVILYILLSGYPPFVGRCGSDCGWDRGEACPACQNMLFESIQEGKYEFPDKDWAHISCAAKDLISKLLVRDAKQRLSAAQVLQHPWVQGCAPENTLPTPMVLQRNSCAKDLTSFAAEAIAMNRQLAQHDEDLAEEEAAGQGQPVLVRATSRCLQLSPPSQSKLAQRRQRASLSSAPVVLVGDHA
# [9] = Volume of distribution at steady state in Wistar Han rat at 1 mg/kg, iv administered as single dose; format: ADME, organism-based; conditions: in vivo, read-out: Vdss
# In short: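 Single-dose pharmacokinetic study in male animals, with iv and separate oral administration. Steady-state volume of distribution was derived from plasma concentrations after the iv dose.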
# hERG (KCNH2) = hERG (KCNH2) (Homo sapiens, UniProt Q12809); assay: Inhibition of human ERG at 100 uM by voltage clamp assay
# In short: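 hERG current measured by voltage clamp, test compound at 100 μM; percent current inhibition.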
# [10] = molecular target: T1, Interleukin-1 receptor-associated kinase 4 (Homo sapiens); assay: Inhibition of IRAK4 in human THP1 cell lysate at 200 nM
# [11] = Oral bioavailability in Wistar Han rat at 5 mg/kg administered as single dose; format: ADME, organism-based; conditions: in vivo
# Cynomolgus monkey = assay: Plasma clearance in cynomolgus monkey at 1 mg/kg, iv administered as single dose; format: ADME, organism-based, Macaca fascicularis; conditions: in vivo
# CYP2C9 = CYP2C9 (Homo sapiens, UniProt P11712); assay: Inhibition of CYP2C9 in human liver microsomes at 3 uM; format: ADME
# Cytochrome P450 2D6 = Cytochrome P450 2D6 (Homo sapiens, UniProt P10635); assay: Time dependent inhibition of CYP2D6 in human liver microsomes at 100 uM; format: ADME
# In short: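 Pooled human liver microsomes with CYP probe substrates. Time-dependent inhibition was assessed across CYP1A2, 2B6, 2C8, 2C9, 2C19 and 2D6, with test compound at 100 μM.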
# Plasma [12] = assay: Free plasma concentration in Sprague-Dawley rat LPS model at 30 mg/kg, po after 2.5 hrs; format: ADME, organism-based; conditions: in vivo; in short: as §1
# [13] = Half life in cynomolgus monkey at 1 mg/kg, iv administered as single dose; format: ADME, organism-based, Macaca fascicularis; conditions: in vivo
# [14] = molecular target: Leucine-rich repeat serine/threonine-protein kinase 2 (Homo sapiens) (UniProt Q5S007); assay: Inhibition of recombinant human GST-tagged LRRK2 expressed in baculovirus at 200 nM
# Sequence of Leucine-rich repeat serine/threonine-protein kinase 2 (Homo sapiens) (Q5S007 whole entry): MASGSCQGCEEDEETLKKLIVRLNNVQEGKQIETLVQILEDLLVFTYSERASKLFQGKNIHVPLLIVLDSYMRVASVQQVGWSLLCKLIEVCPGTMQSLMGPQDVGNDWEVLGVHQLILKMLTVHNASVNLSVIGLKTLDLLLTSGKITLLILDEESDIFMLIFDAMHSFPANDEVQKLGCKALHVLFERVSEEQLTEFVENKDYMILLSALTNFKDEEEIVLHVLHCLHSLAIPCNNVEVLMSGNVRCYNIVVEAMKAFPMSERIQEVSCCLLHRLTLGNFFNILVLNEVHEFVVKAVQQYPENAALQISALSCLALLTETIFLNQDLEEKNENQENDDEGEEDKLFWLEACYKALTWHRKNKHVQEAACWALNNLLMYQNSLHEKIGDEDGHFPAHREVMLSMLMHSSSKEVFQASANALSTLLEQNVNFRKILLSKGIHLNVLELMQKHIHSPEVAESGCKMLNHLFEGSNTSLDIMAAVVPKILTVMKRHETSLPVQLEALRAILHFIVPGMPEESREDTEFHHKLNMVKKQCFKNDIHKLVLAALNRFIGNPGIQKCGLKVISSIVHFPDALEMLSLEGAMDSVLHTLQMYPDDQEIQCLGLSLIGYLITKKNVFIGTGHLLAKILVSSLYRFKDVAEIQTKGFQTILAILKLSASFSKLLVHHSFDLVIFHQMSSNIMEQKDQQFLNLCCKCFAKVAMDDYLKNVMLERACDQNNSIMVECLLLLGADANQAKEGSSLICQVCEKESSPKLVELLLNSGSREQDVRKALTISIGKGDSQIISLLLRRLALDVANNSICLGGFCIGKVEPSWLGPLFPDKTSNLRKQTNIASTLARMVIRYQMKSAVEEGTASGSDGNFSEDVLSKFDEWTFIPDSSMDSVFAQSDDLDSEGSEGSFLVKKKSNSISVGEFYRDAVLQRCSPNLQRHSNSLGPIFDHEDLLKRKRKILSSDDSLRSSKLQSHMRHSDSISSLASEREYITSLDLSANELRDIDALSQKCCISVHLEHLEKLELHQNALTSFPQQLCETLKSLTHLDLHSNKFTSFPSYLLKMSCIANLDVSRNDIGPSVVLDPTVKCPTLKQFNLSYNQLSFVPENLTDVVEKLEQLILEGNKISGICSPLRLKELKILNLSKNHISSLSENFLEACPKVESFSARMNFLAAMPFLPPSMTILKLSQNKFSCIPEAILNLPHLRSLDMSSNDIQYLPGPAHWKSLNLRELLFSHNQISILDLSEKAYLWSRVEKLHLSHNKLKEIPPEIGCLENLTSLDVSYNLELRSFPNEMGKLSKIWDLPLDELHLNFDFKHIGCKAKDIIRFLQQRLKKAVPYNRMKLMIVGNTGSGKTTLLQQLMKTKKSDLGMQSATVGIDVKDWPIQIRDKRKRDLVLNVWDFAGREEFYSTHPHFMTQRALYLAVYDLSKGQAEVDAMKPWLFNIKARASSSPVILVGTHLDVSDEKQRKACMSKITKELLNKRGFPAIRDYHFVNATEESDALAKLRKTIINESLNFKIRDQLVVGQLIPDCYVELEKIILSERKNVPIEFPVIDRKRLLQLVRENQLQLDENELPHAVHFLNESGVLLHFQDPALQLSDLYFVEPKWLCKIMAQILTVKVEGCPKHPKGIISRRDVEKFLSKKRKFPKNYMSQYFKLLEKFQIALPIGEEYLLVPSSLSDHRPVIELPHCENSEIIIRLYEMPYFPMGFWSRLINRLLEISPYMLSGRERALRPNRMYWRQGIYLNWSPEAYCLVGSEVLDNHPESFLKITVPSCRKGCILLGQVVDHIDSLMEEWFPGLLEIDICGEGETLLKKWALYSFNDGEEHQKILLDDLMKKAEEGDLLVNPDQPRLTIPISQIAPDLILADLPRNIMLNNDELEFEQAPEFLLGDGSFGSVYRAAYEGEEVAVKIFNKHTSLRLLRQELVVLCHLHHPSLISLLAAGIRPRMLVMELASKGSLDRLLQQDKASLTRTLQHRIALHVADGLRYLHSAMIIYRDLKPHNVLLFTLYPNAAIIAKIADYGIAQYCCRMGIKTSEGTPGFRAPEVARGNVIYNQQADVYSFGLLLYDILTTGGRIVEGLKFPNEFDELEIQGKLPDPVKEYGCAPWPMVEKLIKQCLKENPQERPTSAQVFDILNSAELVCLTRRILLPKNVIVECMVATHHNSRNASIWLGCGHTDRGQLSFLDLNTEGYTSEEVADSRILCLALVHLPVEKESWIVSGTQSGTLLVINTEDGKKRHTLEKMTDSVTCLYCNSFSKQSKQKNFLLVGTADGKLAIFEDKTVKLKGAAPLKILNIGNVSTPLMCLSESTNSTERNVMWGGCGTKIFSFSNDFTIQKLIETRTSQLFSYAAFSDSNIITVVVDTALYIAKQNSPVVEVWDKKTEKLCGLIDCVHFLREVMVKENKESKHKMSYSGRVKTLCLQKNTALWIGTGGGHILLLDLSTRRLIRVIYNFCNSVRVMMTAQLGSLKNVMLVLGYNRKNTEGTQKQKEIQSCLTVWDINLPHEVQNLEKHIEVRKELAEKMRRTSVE
# Rattus norvegicus [15] = assay: Plasma clearance in Wistar Han rat at 1 mg/kg, iv administered as single dose; format: ADME, organism-based; conditions: in vivo
# Cytochrome P450 2C8 = Cytochrome P450 2C8 (Homo sapiens, UniProt P10632); assay: Time dependent inhibition of CYP2C8 in human liver microsomes at 100 uM; format: ADME; in short: as §2
# Sequence of Cytochrome P450 2C8 (P10632 whole entry): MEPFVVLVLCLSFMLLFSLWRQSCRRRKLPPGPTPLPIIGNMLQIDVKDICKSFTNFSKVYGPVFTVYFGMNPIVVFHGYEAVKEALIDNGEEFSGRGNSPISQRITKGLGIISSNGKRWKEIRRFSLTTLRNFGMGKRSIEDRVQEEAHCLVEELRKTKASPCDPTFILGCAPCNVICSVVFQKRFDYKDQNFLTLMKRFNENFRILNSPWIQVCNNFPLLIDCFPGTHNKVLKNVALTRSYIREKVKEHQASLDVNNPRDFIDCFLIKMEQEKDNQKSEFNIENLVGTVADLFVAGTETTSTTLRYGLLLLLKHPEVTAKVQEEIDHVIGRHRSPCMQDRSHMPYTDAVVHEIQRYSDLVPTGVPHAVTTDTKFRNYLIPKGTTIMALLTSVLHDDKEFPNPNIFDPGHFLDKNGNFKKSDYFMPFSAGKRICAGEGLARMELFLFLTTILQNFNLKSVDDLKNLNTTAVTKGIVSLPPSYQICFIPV
# [16] = Lipophilicity, log D of compound; format: physicochemical; conditions: octanol/water
# [17] = Fraction unbound in rat plasma; format: ADME, cell-free
# In short: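 Fraction unbound in plasma measured by equilibrium dialysis.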
# [18] = Half life in Wistar Han rat at 5 mg/kg, po administered as single dose; format: ADME, organism-based; conditions: in vivo
# [19] = Oral bioavailability in cynomolgus monkey at 5 mg/kg administered as single dose; format: ADME, organism-based, Macaca fascicularis; conditions: in vivo
# [20] = molecular target: Vascular endothelial growth factor receptor 2 (Homo sapiens, UniProt P35968); assay: Inhibition of human recombinant VEGFR2 using CAGAGAIETDKEYYTVKD as substrate after 60 mins by Lance method
# Rattus norvegicus [21] = assay: Inhibition of LPS induced TNFalpha secretion in Sprague-Dawley rat assessed as decrease in TNFalpha level in serum at 1 mg/kg, po pretreated for 1 hr followed by LPS challenge measured after 1.5 hrs relative to control; format: functional; in short: as §3
# [22] = Solubility of compound in water at pH 8.1; format: physicochemical
# In short: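 Solubility of crystalline material measured in phosphate-buffered saline pH 6.7, unbuffered water pH 8.1 and simulated fasted-state intestinal fluid pH 6.5, reported in μg/mL.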
# Sequence of CYP1A2 (P05177 whole entry): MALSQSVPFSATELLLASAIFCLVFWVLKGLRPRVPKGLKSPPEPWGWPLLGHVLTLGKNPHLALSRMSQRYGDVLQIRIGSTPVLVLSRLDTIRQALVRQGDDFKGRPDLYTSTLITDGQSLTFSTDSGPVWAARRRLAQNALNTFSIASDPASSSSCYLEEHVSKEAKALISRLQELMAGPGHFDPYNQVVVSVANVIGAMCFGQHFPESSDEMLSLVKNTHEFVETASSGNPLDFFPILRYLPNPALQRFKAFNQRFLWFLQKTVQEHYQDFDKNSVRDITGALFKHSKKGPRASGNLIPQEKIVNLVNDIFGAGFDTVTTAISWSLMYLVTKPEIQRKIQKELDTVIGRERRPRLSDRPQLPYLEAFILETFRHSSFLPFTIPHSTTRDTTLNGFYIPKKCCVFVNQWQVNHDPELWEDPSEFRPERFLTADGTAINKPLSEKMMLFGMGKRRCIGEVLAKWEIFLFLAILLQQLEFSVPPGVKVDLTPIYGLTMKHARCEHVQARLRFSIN
compound,measurement,setting,value
CC[C@@H]1[C@H](F)C(=O)N[C@@H]1COc1nccc2cc(C(N)=O)c(OC)cc12 [ZIMLOVISERTIB],inhibition at 3 µM,CYP1A2,< 5%
same,Cp(f),Plasma [1],2.1 nM
same,TDI,Cytochrome P450 2B6,Not Active
same,inhibition,[2],100%
same,inhibition,[3],> 50%
same,half-life,[4],6.2 h
same,inhibition in vivo at 30 mg/kg,Rattus norvegicus [5],87%
same,inhibition at 3 µM,CYP3A4,< 5%
same,Cp(f),Plasma [6],19 nM
same,inhibition in vivo at 3 mg/kg,Rattus norvegicus [7],60%
same,TDI,Cytochrome P450 2C19,Not Active
same,inhibition,[8],> 70%
same,Vd,[9],1.8 L/kg
same,inhibition at 100 µM,hERG (KCNH2),25%
same,inhibition,[10],> 50%
same,bioavailability,[11],34 to 50%
same,clearance,Cynomolgus monkey,10 mL/min/kg
same,inhibition at 3 µM,CYP2C9,< 5%
same,TDI,Cytochrome P450 2D6,Not Active
same,Cp(f),Plasma [12],150 nM
same,half-life,[13],1.7 h
same,inhibition,[14],> 70%
same,clearance,Rattus norvegicus [15],56 mL/min/kg
same,TDI,Cytochrome P450 2C8,Not Active
same,logD,[16],2
same,fraction unbound,[17],0.3
same,half-life,[18],1.4 to 2.1 h
same,bioavailability,[19],6.9%
same,IC50,[20],5.33 µM
same,inhibition in vivo at 1 mg/kg,Rattus norvegicus [21],52%
same,solubility,[22],65 µg/mL
